Results reported in paper PMC6248884 (European journal of medicinal chemistry, 2018).
Like-named read-outs stand apart in the source and are kept apart here. Square brackets hold non-standard residues; d marks the D form. Peptide text beside a SMILES is read from it. * marks the point of attachment. Dolaproine = CO[C@@H]([C@@H]1CCCN1)[C@@H](C)C(=O)O; Dil = CC[C@H](C)[C@H](NC)[C@@H](CC(=O)O)OC; X1 = C[C@@H](N*)[C@@H](O)c1ccccc1; NMeV = CN[C@H](C(=O)O)C(C)C

How the values were obtained:
[1] = test system: NCI-H460 cells; test: Cytotoxicity assay to NCI-H460 human lung carcinoma cells; assay type: cell-based
[2] = test system: HCT116 cells; test: Cytotoxicity to HCT116 colon adenocarcinoma cell line; assay type: cell-based
[3] = test system: MDA-MB-468 cells (Her2-); test: Cell proliferation assay; assay type: cell-based
[4] = test system: SKBR3 cells (Her2+); test: Cell proliferation assay; assay type: cell-based
[5] = target: human 20S proteasome ChT-L site (Homo sapiens, UniProt P20618+P28074); test: Proteasome inhibition assay, chymotrypsin-like site, fluorogenic substrate; assay type: biochemical
Summary of the method: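 Human recombinant 20S proteasome, 3 µg/mL in buffer (100 mM Tris pH 7.5, 0.5 mM EDTA, 0.03% SDS), preincubated 30 min at 37 °C with test compound or 25% DMSO vehicle. Reaction started with site-selective AMC substrate (Suc-LLVY-AMC for ChT-L) and run 30 min at 37 °C. Eleven-point 3-fold series, 1.0 µM–[…] final, in triplicate. Fluorescence read at ex 365/em 450 nm; data scaled to internal controls; IC50 from four-parameter logistic fit.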

[6] = target: human 20S proteasome T-L site (Homo sapiens, UniProt P49720+Q99436); test: Proteasome inhibition assay, trypsin-like site, fluorogenic substrate; assay type: biochemical
[7] = target: human 20S proteasome C-L site (Homo sapiens, UniProt P28072+Q99436); test: Proteasome inhibition assay, caspase-like site, fluorogenic substrate; assay type: biochemical
[8] = target: ChT-L site of the proteasome; test: Binding affinity to the ChT-L site of the proteasome; assay type: biochemical; conditions: read-out: IC50, ChT-L site of the proteasome; proteasome source not stated
[9] = test system: MDA-MB-231 cells (Her2-); test: Cell proliferation assay; assay type: cell-based; conditions: read-out: MDA-MB-231 IC50, Table 5
[10] = Homo sapiens, NCI-H460, read-out: NCI-H460 IC50
[11] = Homo sapiens, HCT-116, read-out: HCT116 IC50
[12] = Homo sapiens, MDA-MB-468, read-out: MDA-MB-468 IC50
[13] = Homo sapiens, SK-BR-3, read-out: SKBR3 IC50
[14] = read-out: NCI-H460 IC50, Table 1, NCI-H460 cell line

Structure (SMILES): CC(C)(C)OC(=O)NCCS(=O)(=O)CC[C@H](NC(=O)[C@H](Cc1ccccc1)NC(=O)Cc1ccccc1)C(=O)N[C@@H](Cc1ccccc1)C(=O)[C@@]1(C)CO1 [Analogue 10-Boc, tert-Butyl (2-(((S)-4-(((S)-1-((R)-2-methyloxiran-2-yl)-1-oxo-3-phenylpropan-2-yl)amino)-4oxo-3-((S)-3-phenyl-2-(2-phenylacetamido)propanamido)butyl)sulfonyl)ethyl)carbamate]
- IC50 [1, 10]: 21 ± 1.3 nM
- IC50 [2, 11]: 10.9 ± 0.98 nM

Structure (SMILES): CCCCCC(=O)N[C@H](C(=O)N[C@@H](CCS(=O)(=O)CCNC(=O)OC(C)(C)C)C(=O)N[C@@H](Cc1ccccc1)C(=O)[C@@]1(C)CO1)C(C)C [Analogue 9-Boc, tert-Butyl (2-(((S)-3-((S)-2-hexanamido-3-methylbutanamido)-4-(((S)-1-((R)-2methyloxiran-2-yl)-1-oxo-3-phenylpropan-2-yl)amino)-4oxobutyl)sulfonyl)ethyl)carbamate]
- IC50 [1, 10]: 2.6 ± 0.12 nM
- IC50 [2, 11]: 1.3 ± 0.2 nM

Structure (SMILES): CCCCCC(=O)NC(C(=O)NC(CCSC)C(=O)NC(CC(C)C)C(=O)C1(C)CO1)C(C)C (centres unmarked) [Analogue 21]
- IC50 ([1]; read-out: NCI-H460 IC50, Table 2, NCI-H460 cell line): 27 ± 2.6 nM
- IC50 ([2]; read-out: HCT116 IC50, Table 2, HCT116 cell line): 22 nM

Structure (SMILES): CC(C)C[C@H](NC(=O)CC[C@H](NC(=O)[C@@H](NC(=O)Cc1ccc(N)cc1)C(C)C)C(=O)N[C@@H](CC(C)C)C(=O)[C@@]1(C)CO1)C(=O)[C@@]1(C)CO1 [Analogue 16, (S)-2-((S)-2-(2-(4-Aminophenyl)acetamido)-3-methylbutanamido)-N1,N5-bis((S)-4-methyl1-((R)-2-methyloxiran-2-yl)-1-oxopentan-2-yl)pentanediamide]
- IC50 [1, 10]: 25.3 nM
- IC50 [2, 11]: 45 nM
- IC50 [3, 12]: 33 nM
- IC50 [4, 13]: 25 nM
- IC50 [5]: 90 ± 13 nM
- IC50 [6]: 71.5 nM
- IC50 [7]: > 1000 nM

Structure (SMILES): CC(C)C[C@H](NC(=O)[C@H](CCS(=O)(=O)CCNC(=O)OC(C)(C)C)NC(=O)[C@H](Cc1ccccc1)NC(=O)Cc1ccccc1)C(=O)[C@@]1(C)CO1 [Analogue 8-Boc, tert-Butyl (2-(((S)-4-(((S)-4-methyl-1-((R)-2-methyloxiran-2-yl)-1-oxopentan-2-yl)amino)-4oxo-3-((S)-3-phenyl-2-(2-phenylacetamido)propanamido)butyl)sulfonyl)ethyl)carbamate]
- IC50 [1, 10]: 8.5 ± 1.2 nM
- IC50 [2, 11]: 4.8 ± 0.35 nM

Structure (SMILES): CC(C)CC(NC(=O)C(CCS(C)(=O)=O)NC(=O)C(NC(=O)CCCCCN)C(C)C)C(=O)C1(C)CO1 (centres unmarked) [Analogue 6]
- IC50 [1, 14]: 860 nM
- IC50 [8]: 539 nM

Structure (SMILES): CC[C@H](C)[C@@H]([C@@H](CC(=O)N1CCC[C@H]1[C@H](OC)[C@@H](C)C(=O)N[C@H](C)[C@@H](O)c1ccccc1)OC)N(C)C(=O)[C@@H](NC(=O)[C@@H](NC)C(C)C)C(C)C [MMAE, monomethyl auristatin E, reference compound] (H-[NMeV]V[Dil][Dolaproine]-X1)
- IC50 ([3]; read-out: MDA-MB-468 IC50, Table 5, Her2- cell): 0.17 nM
- IC50 ([4]; read-out: SKBR3 IC50, Table 5, Her2+ cell): 0.072 nM
- IC50 [9]: 0.005 nM

Structure (SMILES): CCCCCC(=O)N[C@H](C(=O)N[C@@H](CCS(=O)(=O)c1ccc(NC(=O)OC(C)(C)C)cc1)C(=O)N[C@@H](CC(C)C)C(=O)[C@@]1(C)CO1)C(C)C [Analogue 13-Boc, tert-Butyl (4-(((S)-3-((S)-2-hexanamido-3-methylbutanamido)-4-(((S)-4-methyl-1-((R)-2methyloxiran-2-yl)-1-oxopentan-2-yl)amino)-4-oxobutyl)sulfonyl)phenyl)carbamate]
- IC50 [2, 11]: 4.9 ± 0.1 nM

Structure (SMILES): CCCCCC(=O)N[C@H](C(=O)N[C@@H](CCS(C)(=O)=O)C(=O)N[C@@H](CC(C)C)C(=O)[C@@]1(C)CO1)C(C)C [carmaphycin B, reference compound]
- IC50 [1, 14]: 6 nM

Structure (SMILES): CCCCCC(=O)N[C@H](C(=O)N[C@@H](CCS(=O)(=O)CCN)C(=O)N[C@@H](Cc1ccccc1)C(=O)[C@@]1(C)CO1)C(C)C [Analogue 9, N-((S)-1-(((S)-4-((2-Aminoethyl)sulfonyl)-1-(((S)-1-((R)-2-methyloxiran-2-yl)-1-oxo-3phenylpropan-2-yl)amino)-1-oxobutan-2-yl)amino)-3-methyl-1-oxobutan-2-yl)hexanamide]
- IC50 [1, 10]: 33.4 nM
- IC50 [2, 11]: 882 nM

Structure (SMILES): C[C@]1(C(=O)[C@H](Cc2ccccc2)NC(=O)[C@H](CCS(=O)(=O)CCN)NC(=O)[C@H](Cc2ccccc2)NC(=O)Cc2ccccc2)CO1 [Analogue 10, (S)-4-((2-Aminoethyl)sulfonyl)-N-((S)-1-((R)-2-methyloxiran-2-yl)-1-oxo-3-phenylpropan-2yl)-2-((S)-3-phenyl-2-(2-phenylacetamido)propanamido)butanamide]
- IC50 [1, 10]: 304 nM
- IC50 [2, 11]: 698 nM

Structure (SMILES): CCCCCC(=O)N[C@H](C(=O)N[C@@H](CCC(=O)N[C@@H](CC(C)C)C(=O)[C@@]1(C)CO1)C(=O)NC(CCS(=O)(=O)c1ccc(N)cc1)C(=O)OC)C(C)C (stereo partly drawn) [Analogue 17, Methyl 4-((4-aminophenyl)sulfonyl)-2-((S)-2-((S)-2-hexanamido-3-methylbutanamido)-5(((S)-4-methyl-1-((R)-2-methyloxiran-2-yl)-1-oxopentan-2-yl)amino)-5oxopentanamido)butanoate]
- IC50 [1, 10]: > 10000 nM
- IC50 [2, 11]: 5540 nM
- IC50 [3, 12]: 1740 nM
- IC50 [4, 13]: 2430 nM
- IC50 [5]: > 1000 nM
- IC50 [6]: > 1000 nM
- IC50 [7]: > 1000 nM

Structure (SMILES): CCCCCC(=O)N[C@H](C(=O)N[C@@H](CCC(=O)N[C@@H](CC(C)C)C(=O)[C@@]1(C)CO1)C(=O)N[C@@H](CC(C)C)C(=O)[C@@]1(C)CO1)C(C)C [Analogue 14, (S)-2-((S)-2-Hexanamido-3-methylbutanamido)-N1,N5-bis((S)-4-methyl-1-((R)-2methyloxiran-2-yl)-1-oxopentan-2-yl)pentanediamide]
- IC50 [1, 10]: 5.4 ± 1 nM
- IC50 [2, 11]: 0.2 ± 0.1 nM
- IC50 [5]: 1.9 ± 0.1 nM
- IC50 [6]: 98 nM
- IC50 [7]: 150 nM

Structure (SMILES): CC(C)C[C@H](NC(=O)[C@H](CCS(=O)(=O)CCN)NC(=O)[C@H](Cc1ccccc1)NC(=O)Cc1ccccc1)C(=O)[C@@]1(C)CO1 [Analogue 8, (S)-4-((2-Aminoethyl)sulfonyl)-N-((S)-4-methyl-1-((R)-2-methyloxiran-2-yl)-1-oxopentan-2yl)-2-((S)-3-phenyl-2-(2-phenylacetamido)propanamido)butanamide]
- IC50 [1, 10]: 34.2 nM
- IC50 [2, 11]: 165 nM

Structure (SMILES): CCCCCC(=O)N[C@H](C(=O)N[C@@H](CCS(=O)(=O)CCN)C(=O)N[C@@H](CC(C)C)C(=O)[C@@]1(C)CO1)C(C)C [Analogue 7, N-((S)-1-(((S)-4-((2-aminoethyl)sulfonyl)-1-(((S)-4-methyl-1-((R)-2-methyloxiran-2-yl)-1oxopentan-2-yl)amino)-1-oxobutan-2-yl)amino)-3-methyl-1-oxobutan-2-yl)hexanamide]
- IC50 [1, 10]: 34 nM
- IC50 [2, 11]: 624 nM
- IC50 [5]: 42.2 ± 5.4 nM

Structure (SMILES): CCCCCC(=O)N[C@H](C(=O)N[C@@H](CCS(=O)(=O)CCNC(=O)OC(C)(C)C)C(=O)N[C@@H](CC(C)C)C(=O)[C@@]1(C)CO1)C(C)C [Analogue 7-Boc, tert-Butyl (2-(((S)-3-((S)-2-hexanamido-3-methylbutanamido)-4-(((S)-4-methyl-1-((R)-2methyloxiran-2-yl)-1-oxopentan-2-yl)amino)-4-oxobutyl)sulfonyl)ethyl)carbamate]
- IC50 [1, 10]: 2.1 ± 0.16 nM
- IC50 [2, 11]: 4.8 ± 0.27 nM
- IC50 [5]: 14.2 ± 2.4 nM

Structure (SMILES): CCCCCC(=O)N[C@H](C(=O)N[C@@H](CCS(=O)(=O)c1ccc(N)cc1)C(=O)N[C@@H](CC(C)C)C(=O)[C@@]1(C)CO1)C(C)C [Analogue 13, N-((S)-1-(((S)-4-((4-Aminophenyl)sulfonyl)-1-(((S)-4-methyl-1-((R)-2-methyloxiran-2-yl)-1oxopentan-2-yl)amino)-1-oxobutan-2-yl)amino)-3-methyl-1-oxobutan-2-yl)hexanamide]
- IC50 [1, 10]: 1.8 ± 0.1 nM
- IC50 [2, 11]: 2.6 ± 0.2 nM
- IC50 [4, 13]: 0.43 nM
- IC50 [5]: 1.5 ± 0.2 nM
- IC50 [6]: 14 nM
- IC50 [7]: 540 nM

Structure (SMILES): CCCCCC(=O)N[C@@H](Cc1ccc(N)cc1)C(=O)N[C@@H](CCC(=O)N[C@@H](CC(C)C)C(=O)[C@@]1(C)CO1)C(=O)N[C@@H](CC(C)C)C(=O)[C@@]1(C)CO1 [Analogue 15, (S)-2-((S)-3-(4-Aminophenyl)-2-hexanamidopropanamido)-N1,N5-bis((S)-4-methyl-1-((R)2-methyloxiran-2-yl)-1-oxopentan-2-yl)pentanediamide]
- IC50 [1, 10]: 29.8 nM
- IC50 [2, 11]: 53 nM
- IC50 [3, 12]: 30 nM
- IC50 [4, 13]: 21 nM
- IC50 [5]: 5.6 nM
- IC50 [6]: 315 nM
- IC50 [7]: > 1000 nM
